Data published in ChEMBL document CHEMBL1125366, “Low molecular weight, non-peptide fibrinogen receptor antagonists” (J Med Chem, 1992).
Square brackets hold non-standard residues; d marks the D form. Peptide text beside a SMILES is read from it. * marks the point of attachment. 3Abz = Nc1cccc(C(=O)O)c1; Boc = CC(C)(C)OC(=O)*

Biological target: T1, Integrin alpha-IIb/beta-3 (Homo sapiens) (UniProt P05106+P08514)
Assay: (§1) Inhibition of fibrinogen binding to immobilized fibrinogen receptor
Type: protein-complex assay

Structure (SMILES)	Ratio
N=C(N)c1cccc(S(=O)(=O)NCCc2ccc(OCC(=O)O)cc2)c1	24

Biological target: T1, Integrin alpha-IIb/beta-3 (Homo sapiens)
Assay: as §1
Type: protein-complex assay
Set-up: reference not given here

Ratio	Structure (SMILES)
0.001	CC(C)[C@H](NC(=O)[C@H](CC(=O)O)NC(=O)CNC(=O)Cc1ccc(C(=N)N)cc1)C(=O)O
0.06	CC(C)[C@H](NC(=O)[C@H](CC(=O)O)NC(=O)c1cccc(NC(=O)[C@H](CCCN=C(N)N)NC(=O)OC(C)(C)C)c1)C(=O)O (Boc-R[3Abz]DV-OH)
0.007	N=C(N)c1ccc(C(=O)NCCC(=O)NCCC(=O)O)cc1
0.3	N=C(N)NCCC[C@H](N)C(=O)NCC(=O)N[C@@H](CC(=O)O)C(=O)N[C@@H](Cc1ccccc1)C(=O)O (H-RGDF-OH)
0.009	N=C(N)c1ccc(C(=O)N[C@@H](CCCN)C(=O)N2CCC(OCC(=O)O)CC2)cc1
1	N=C(N)NCCC[C@H](N)C(=O)NCC(=O)N[C@@H](CC(=O)O)C(=O)N[C@@H](CO)C(=O)O
0.004	N=C(N)c1ccc(C(=O)NCCCCC(=O)N[C@@H](CC(=O)O)C(=O)N[C@@H](Cc2ccccc2)C(=O)O)cc1
0.002	CC(C)[C@H](NC(=O)[C@H](CC(=O)O)NC(=O)CCCNC(=O)c1ccc(C(=N)N)cc1)C(=O)O
0.001	N=C(N)c1ccc(C(=O)NCC(=O)c2ccc(OCC(=O)O)cc2)nc1

Continued, compound first:

Structure (SMILES)	Ratio
CC(C)(Oc1ccc(CCNS(=O)(=O)c2ccc(C(=N)N)cc2)cc1)C(=O)O	> 100
N=C(N)c1ccc(C(=O)N2CCC[C@H]2C(=O)N2CCC(OCC(=O)O)CC2)cc1	0.002
C[C@H](Cc1ccc(OCC(=O)O)cc1)NS(=O)(=O)c1ccc(C(=N)N)cc1	10.5
C[C@@H](Cc1ccc(OCC(=O)O)cc1)NS(=O)(=O)c1ccc(C(=N)N)cc1	0.34
N=C(N)c1ccc(C(=O)NCC(=O)c2ccc(OCC(=O)O)cc2)cc1	0.004
C[C@H](NC(=O)c1ccc(C(=N)N)cn1)C(=O)N1CCC(OCC(=O)O)CC1	0.0001
COC(=O)COc1ccc(CCNC(=O)c2ccc(C(=N)N)cc2)cc1	0.45
N=C(N)c1ccc(S(=O)(=O)NCCc2ccc(OCC(=O)O)cc2)cc1	0.2
N=C(N)c1ccc(C(=O)N[C@@H](Cc2ccc(O)cc2)C(=O)N2CCC(OCC(=O)O)CC2)cc1 [LAMIFIBAN]	0.0002

Biological target: Integrin alpha-V/beta-3 (Homo sapiens) (UniProt P05106+P06756)
Assay: Inhibition of fibrinogen binding to immobilized vitronectin receptor
Type: protein-complex assay
Set-up: reference not given here

Ratio	Structure (SMILES)
560	CC(C)[C@H](NC(=O)[C@H](CC(=O)O)NC(=O)CNC(=O)Cc1ccc(C(=N)N)cc1)C(=O)O
250	CC(C)[C@H](NC(=O)[C@H](CC(=O)O)NC(=O)c1cccc(NC(=O)[C@H](CCCN=C(N)N)NC(=O)OC(C)(C)C)c1)C(=O)O (Boc-R[3Abz]DV-OH)
3.5	N=C(N)NCCC[C@H](N)C(=O)NCC(=O)N[C@@H](CC(=O)O)C(=O)N[C@@H](Cc1ccccc1)C(=O)O (H-RGDF-OH)
> 30000	N=C(N)c1ccc(C(=O)N[C@@H](CCCN)C(=O)N2CCC(OCC(=O)O)CC2)cc1
1	N=C(N)NCCC[C@H](N)C(=O)NCC(=O)N[C@@H](CC(=O)O)C(=O)N[C@@H](CO)C(=O)O
280	N=C(N)c1ccc(C(=O)NCCCCC(=O)N[C@@H](CC(=O)O)C(=O)N[C@@H](Cc2ccccc2)C(=O)O)cc1
1700	CC(C)[C@H](NC(=O)[C@H](CC(=O)O)NC(=O)CCCNC(=O)c1ccc(C(=N)N)cc1)C(=O)O
> 20000	N=C(N)c1ccc(C(=O)NCC(=O)c2ccc(OCC(=O)O)cc2)nc1

Continued, compound first:

Structure (SMILES)	Ratio
C[C@H](Cc1ccc(OCC(=O)O)cc1)NS(=O)(=O)c1ccc(C(=N)N)cc1	> 30000
C[C@@H](Cc1ccc(OCC(=O)O)cc1)NS(=O)(=O)c1ccc(C(=N)N)cc1	1700
N=C(N)c1ccc(C(=O)NCC(=O)c2ccc(OCC(=O)O)cc2)cc1	8400
C[C@H](NC(=O)c1ccc(C(=N)N)cn1)C(=O)N1CCC(OCC(=O)O)CC1	> 30000
COC(=O)COc1ccc(CCNC(=O)c2ccc(C(=N)N)cc2)cc1	2300
N=C(N)c1ccc(C(=O)N[C@@H](Cc2ccc(O)cc2)C(=O)N2CCC(OCC(=O)O)CC2)cc1 [LAMIFIBAN]	17500

Test system: not listed separately
Assay: Inhibition of platelet aggregation in human-platelet rich plasma(h-PRP) induced by adenosine 5'-diphosphate-(ADP)
Type: functional
Method in brief: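 Citrated human PRP with serial inhibitor dilutions; aggregation triggered by 10 μM ADP (final) and followed as rate of light transmission change in an aggregometer; plasma from at least four donors.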

IC50 [nM]	Structure (SMILES)
300	CC(C)[C@H](NC(=O)[C@H](CC(=O)O)NC(=O)CNC(=O)Cc1ccc(C(=N)N)cc1)C(=O)O
4900	CC(C)[C@H](NC(=O)[C@H](CC(=O)O)NC(=O)c1cccc(NC(=O)[C@H](CCCN=C(N)N)NC(=O)OC(C)(C)C)c1)C(=O)O (Boc-R[3Abz]DV-OH)
1100	N=C(N)c1ccc(C(=O)NCCC(=O)NCCC(=O)O)cc1
19000	N=C(N)NCCC[C@H](N)C(=O)NCC(=O)N[C@@H](CC(=O)O)C(=O)N[C@@H](Cc1ccccc1)C(=O)O (H-RGDF-OH)
100	N=C(N)c1ccc(C(=O)N[C@@H](CCCN)C(=O)N2CCC(OCC(=O)O)CC2)cc1
88000	N=C(N)NCCC[C@H](N)C(=O)NCC(=O)N[C@@H](CC(=O)O)C(=O)N[C@@H](CO)C(=O)O
200	N=C(N)c1ccc(C(=O)NCCCCC(=O)N[C@@H](CC(=O)O)C(=O)N[C@@H](Cc2ccccc2)C(=O)O)cc1
700	CC(C)[C@H](NC(=O)[C@H](CC(=O)O)NC(=O)CCCNC(=O)c1ccc(C(=N)N)cc1)C(=O)O
30	N=C(N)c1ccc(C(=O)NCC(=O)c2ccc(OCC(=O)O)cc2)nc1

The next lines start with the compound.

Structure (SMILES)	IC50 [nM]
CC(C)(Oc1ccc(CCNS(=O)(=O)c2ccc(C(=N)N)cc2)cc1)C(=O)O	> 200000
N=C(N)c1cccc(S(=O)(=O)NCCc2ccc(OCC(=O)O)cc2)c1	> 200000
N=C(N)c1ccc(C(=O)N2CCC[C@H]2C(=O)N2CCC(OCC(=O)O)CC2)cc1	60
C[C@H](Cc1ccc(OCC(=O)O)cc1)NS(=O)(=O)c1ccc(C(=N)N)cc1	115000
C[C@@H](Cc1ccc(OCC(=O)O)cc1)NS(=O)(=O)c1ccc(C(=N)N)cc1	7400
N=C(N)c1ccc(C(=O)NCC(=O)c2ccc(OCC(=O)O)cc2)cc1	90
C[C@H](NC(=O)c1ccc(C(=N)N)cn1)C(=O)N1CCC(OCC(=O)O)CC1	20
COC(=O)COc1ccc(CCNC(=O)c2ccc(C(=N)N)cc2)cc1	900
N=C(N)c1ccc(S(=O)(=O)NCCc2ccc(OCC(=O)O)cc2)cc1	15000
N=C(N)c1ccc(C(=O)N[C@@H](Cc2ccc(O)cc2)C(=O)N2CCC(OCC(=O)O)CC2)cc1 [LAMIFIBAN]	30

Test system: not listed separately
Assay: Inhibition of platelet aggregation in human-platelet rich plasma(h-PRP) induced by collagen
Type: functional
Method in brief: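 Citrated human PRP with serial inhibitor dilutions; aggregation triggered by collagen at 2.5 μg/mL (final) and followed as rate of light transmission change in an aggregometer; plasma from at least four donors.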

IC50 [nM]	Structure (SMILES)
500	CC(C)[C@H](NC(=O)[C@H](CC(=O)O)NC(=O)CNC(=O)Cc1ccc(C(=N)N)cc1)C(=O)O
7000	CC(C)[C@H](NC(=O)[C@H](CC(=O)O)NC(=O)c1cccc(NC(=O)[C@H](CCCN=C(N)N)NC(=O)OC(C)(C)C)c1)C(=O)O (Boc-R[3Abz]DV-OH)
900	N=C(N)c1ccc(C(=O)NCCC(=O)NCCC(=O)O)cc1
38000	N=C(N)NCCC[C@H](N)C(=O)NCC(=O)N[C@@H](CC(=O)O)C(=O)N[C@@H](Cc1ccccc1)C(=O)O (H-RGDF-OH)
70	N=C(N)c1ccc(C(=O)N[C@@H](CCCN)C(=O)N2CCC(OCC(=O)O)CC2)cc1
142000	N=C(N)NCCC[C@H](N)C(=O)NCC(=O)N[C@@H](CC(=O)O)C(=O)N[C@@H](CO)C(=O)O
400	N=C(N)c1ccc(C(=O)NCCCCC(=O)N[C@@H](CC(=O)O)C(=O)N[C@@H](Cc2ccccc2)C(=O)O)cc1
700	CC(C)[C@H](NC(=O)[C@H](CC(=O)O)NC(=O)CCCNC(=O)c1ccc(C(=N)N)cc1)C(=O)O
20	N=C(N)c1ccc(C(=O)NCC(=O)c2ccc(OCC(=O)O)cc2)nc1

Further lines, the compound ahead of its results:

Structure (SMILES)	IC50 [nM]
CC(C)(Oc1ccc(CCNS(=O)(=O)c2ccc(C(=N)N)cc2)cc1)C(=O)O	> 200000
N=C(N)c1cccc(S(=O)(=O)NCCc2ccc(OCC(=O)O)cc2)c1	> 200000
N=C(N)c1ccc(C(=O)N2CCC[C@H]2C(=O)N2CCC(OCC(=O)O)CC2)cc1	110
C[C@H](Cc1ccc(OCC(=O)O)cc1)NS(=O)(=O)c1ccc(C(=N)N)cc1	102000
C[C@@H](Cc1ccc(OCC(=O)O)cc1)NS(=O)(=O)c1ccc(C(=N)N)cc1	11000
N=C(N)c1ccc(C(=O)NCC(=O)c2ccc(OCC(=O)O)cc2)cc1	130
C[C@H](NC(=O)c1ccc(C(=N)N)cn1)C(=O)N1CCC(OCC(=O)O)CC1	30
COC(=O)COc1ccc(CCNC(=O)c2ccc(C(=N)N)cc2)cc1	300
N=C(N)c1ccc(S(=O)(=O)NCCc2ccc(OCC(=O)O)cc2)cc1	12000
N=C(N)c1ccc(C(=O)N[C@@H](Cc2ccc(O)cc2)C(=O)N2CCC(OCC(=O)O)CC2)cc1 [LAMIFIBAN]	20

Test system: not listed separately
Assay: Inhibition of platelet aggregation in human-platelet rich plasma(h-PRP) induced by thrombin
Type: functional
Method in brief: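 Citrated human PRP with serial inhibitor dilutions; aggregation triggered by thrombin at 0.2 unit/mL (final) and followed as rate of light transmission change in an aggregometer; plasma from at least four donors.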

IC50 [nM]	Structure (SMILES)
300	CC(C)[C@H](NC(=O)[C@H](CC(=O)O)NC(=O)CNC(=O)Cc1ccc(C(=N)N)cc1)C(=O)O
4400	CC(C)[C@H](NC(=O)[C@H](CC(=O)O)NC(=O)c1cccc(NC(=O)[C@H](CCCN=C(N)N)NC(=O)OC(C)(C)C)c1)C(=O)O (Boc-R[3Abz]DV-OH)
900	N=C(N)c1ccc(C(=O)NCCC(=O)NCCC(=O)O)cc1
21000	N=C(N)NCCC[C@H](N)C(=O)NCC(=O)N[C@@H](CC(=O)O)C(=O)N[C@@H](Cc1ccccc1)C(=O)O (H-RGDF-OH)
70	N=C(N)c1ccc(C(=O)N[C@@H](CCCN)C(=O)N2CCC(OCC(=O)O)CC2)cc1
135000	N=C(N)NCCC[C@H](N)C(=O)NCC(=O)N[C@@H](CC(=O)O)C(=O)N[C@@H](CO)C(=O)O
100	N=C(N)c1ccc(C(=O)NCCCCC(=O)N[C@@H](CC(=O)O)C(=O)N[C@@H](Cc2ccccc2)C(=O)O)cc1
700	CC(C)[C@H](NC(=O)[C@H](CC(=O)O)NC(=O)CCCNC(=O)c1ccc(C(=N)N)cc1)C(=O)O
40	N=C(N)c1ccc(C(=O)NCC(=O)c2ccc(OCC(=O)O)cc2)nc1

The next lines start with the compound.

Structure (SMILES)	IC50 [nM]
CC(C)(Oc1ccc(CCNS(=O)(=O)c2ccc(C(=N)N)cc2)cc1)C(=O)O	> 200000
N=C(N)c1cccc(S(=O)(=O)NCCc2ccc(OCC(=O)O)cc2)c1	> 200000
N=C(N)c1ccc(C(=O)N2CCC[C@H]2C(=O)N2CCC(OCC(=O)O)CC2)cc1	50
C[C@H](Cc1ccc(OCC(=O)O)cc1)NS(=O)(=O)c1ccc(C(=N)N)cc1	103000
C[C@@H](Cc1ccc(OCC(=O)O)cc1)NS(=O)(=O)c1ccc(C(=N)N)cc1	9300
N=C(N)c1ccc(C(=O)NCC(=O)c2ccc(OCC(=O)O)cc2)cc1	90
C[C@H](NC(=O)c1ccc(C(=N)N)cn1)C(=O)N1CCC(OCC(=O)O)CC1	30
COC(=O)COc1ccc(CCNC(=O)c2ccc(C(=N)N)cc2)cc1	500
N=C(N)c1ccc(S(=O)(=O)NCCc2ccc(OCC(=O)O)cc2)cc1	12000
N=C(N)c1ccc(C(=O)N[C@@H](Cc2ccc(O)cc2)C(=O)N2CCC(OCC(=O)O)CC2)cc1 [LAMIFIBAN]	30
